The target of assay [1] is Mitogen-activated protein kinase 11 (Homo sapiens) (UniProt Q15759). The experiment in a line: Inhibition of p38-beta at 1 uM.
In assay [2] the test system is Tyrosine-protein kinase ABL1 (Homo sapiens), P00519 [F317L]. Description: Inhibition of ABL1 F317L mutant at 1 uM.
The target in assay [3] is T1, Myotonin-protein kinase (Homo sapiens) (UniProt Q09013).
T1 sequence (whole entry): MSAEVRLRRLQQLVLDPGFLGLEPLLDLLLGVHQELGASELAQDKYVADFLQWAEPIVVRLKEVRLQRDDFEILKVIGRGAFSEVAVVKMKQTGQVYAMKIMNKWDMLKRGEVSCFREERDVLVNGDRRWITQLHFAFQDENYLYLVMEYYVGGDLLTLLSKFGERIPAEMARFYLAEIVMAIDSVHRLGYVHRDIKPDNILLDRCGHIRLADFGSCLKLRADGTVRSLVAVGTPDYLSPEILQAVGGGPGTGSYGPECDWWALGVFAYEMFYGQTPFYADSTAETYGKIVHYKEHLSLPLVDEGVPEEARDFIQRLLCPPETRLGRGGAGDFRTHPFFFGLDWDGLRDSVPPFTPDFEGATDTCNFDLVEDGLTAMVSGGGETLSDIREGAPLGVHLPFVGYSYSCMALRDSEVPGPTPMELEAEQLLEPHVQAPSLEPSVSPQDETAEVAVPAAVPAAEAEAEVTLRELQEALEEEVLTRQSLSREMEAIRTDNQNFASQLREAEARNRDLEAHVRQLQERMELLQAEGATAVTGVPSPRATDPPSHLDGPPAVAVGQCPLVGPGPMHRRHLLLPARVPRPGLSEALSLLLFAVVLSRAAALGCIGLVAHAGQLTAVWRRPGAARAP
The experiment in a line: Inhibition of DMPK at 1 uM. A digest of the protocol: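 Single-concentration screen using Ambit Bioscience KINOMEscan technology across a panel of 250–400 kinases. Per-kinase inhibition from this screen was summarized as S(90), the fraction of kinases inhibited by more than 90%.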

The target in assay [4] is T2, Serine/threonine-protein kinase STK11 (Homo sapiens) (UniProt Q15831).
T2 sequence (whole entry): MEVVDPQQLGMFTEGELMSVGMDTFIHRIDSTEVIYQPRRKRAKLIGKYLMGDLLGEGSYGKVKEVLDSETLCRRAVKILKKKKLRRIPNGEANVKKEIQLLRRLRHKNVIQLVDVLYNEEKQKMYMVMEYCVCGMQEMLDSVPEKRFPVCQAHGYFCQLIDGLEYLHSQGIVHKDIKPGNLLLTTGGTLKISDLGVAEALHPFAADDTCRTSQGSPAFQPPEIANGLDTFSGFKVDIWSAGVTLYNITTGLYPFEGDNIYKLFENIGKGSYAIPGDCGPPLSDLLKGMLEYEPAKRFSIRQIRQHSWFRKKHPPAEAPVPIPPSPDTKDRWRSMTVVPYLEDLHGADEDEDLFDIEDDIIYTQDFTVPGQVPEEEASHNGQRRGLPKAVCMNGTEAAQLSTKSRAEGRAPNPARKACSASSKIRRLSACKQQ
The experiment in a line: Inhibition of LKB1 at 1 uM. A digest of the protocol:
(§1)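 Single-concentration screen on the Ambit KINOMEscan platform, run against a panel of 250–400 kinases. Per-kinase inhibition was also summarized as S(90), the fraction of kinases inhibited by more than 90%.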

For assay [5], the target named is Dual specificity tyrosine-phosphorylation-regulated kinase 1A (Homo sapiens) (UniProt Q13627). The experiment in a line: Inhibition of DYRK1A at 1 uM.
In assay [6] the target is Mitogen-activated protein kinase 8 (Homo sapiens) (UniProt P45983). Description: Inhibition of JNK1 at 1 uM. A digest of the protocol:
as §1

Assay [7] concerns the target Cyclin-dependent kinase 11B (Homo sapiens) (UniProt P21127). The experiment in a line: Inhibition of CDC2L1 at 1 uM.
Assay [8] has as its target Tyrosine-protein kinase Blk (Homo sapiens) (UniProt P51451). Description: Inhibition of BLK at 1 uM. The gist of the method: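 Ambit KINOMEscan screen at a single concentration across a 250–400 kinase panel, recorded as percent inhibition. Selectivity was expressed as S(90), the fraction of kinases inhibited >90%.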
For assay [9], the target named is T3, Serine/threonine-protein kinase ULK3 (Homo sapiens) (UniProt Q6PHR2).
T3 sequence (whole entry): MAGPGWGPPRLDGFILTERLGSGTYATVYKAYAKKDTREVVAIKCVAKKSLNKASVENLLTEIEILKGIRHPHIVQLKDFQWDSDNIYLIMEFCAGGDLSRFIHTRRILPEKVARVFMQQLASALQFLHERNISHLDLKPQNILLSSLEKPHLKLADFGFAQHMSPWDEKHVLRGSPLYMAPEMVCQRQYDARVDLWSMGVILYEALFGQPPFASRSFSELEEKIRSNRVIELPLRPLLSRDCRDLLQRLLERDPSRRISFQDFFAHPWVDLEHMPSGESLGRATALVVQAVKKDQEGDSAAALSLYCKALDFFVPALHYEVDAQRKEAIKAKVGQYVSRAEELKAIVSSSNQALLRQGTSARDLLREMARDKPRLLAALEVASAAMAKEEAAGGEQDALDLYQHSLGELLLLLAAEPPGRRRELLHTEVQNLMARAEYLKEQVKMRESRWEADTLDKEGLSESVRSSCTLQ
Description: Inhibition of ULK3 at 1 uM.

Chain of Tyrosine-protein kinase ABL1 (Homo sapiens), P00519 [F317L] (P00519 whole entry F317L): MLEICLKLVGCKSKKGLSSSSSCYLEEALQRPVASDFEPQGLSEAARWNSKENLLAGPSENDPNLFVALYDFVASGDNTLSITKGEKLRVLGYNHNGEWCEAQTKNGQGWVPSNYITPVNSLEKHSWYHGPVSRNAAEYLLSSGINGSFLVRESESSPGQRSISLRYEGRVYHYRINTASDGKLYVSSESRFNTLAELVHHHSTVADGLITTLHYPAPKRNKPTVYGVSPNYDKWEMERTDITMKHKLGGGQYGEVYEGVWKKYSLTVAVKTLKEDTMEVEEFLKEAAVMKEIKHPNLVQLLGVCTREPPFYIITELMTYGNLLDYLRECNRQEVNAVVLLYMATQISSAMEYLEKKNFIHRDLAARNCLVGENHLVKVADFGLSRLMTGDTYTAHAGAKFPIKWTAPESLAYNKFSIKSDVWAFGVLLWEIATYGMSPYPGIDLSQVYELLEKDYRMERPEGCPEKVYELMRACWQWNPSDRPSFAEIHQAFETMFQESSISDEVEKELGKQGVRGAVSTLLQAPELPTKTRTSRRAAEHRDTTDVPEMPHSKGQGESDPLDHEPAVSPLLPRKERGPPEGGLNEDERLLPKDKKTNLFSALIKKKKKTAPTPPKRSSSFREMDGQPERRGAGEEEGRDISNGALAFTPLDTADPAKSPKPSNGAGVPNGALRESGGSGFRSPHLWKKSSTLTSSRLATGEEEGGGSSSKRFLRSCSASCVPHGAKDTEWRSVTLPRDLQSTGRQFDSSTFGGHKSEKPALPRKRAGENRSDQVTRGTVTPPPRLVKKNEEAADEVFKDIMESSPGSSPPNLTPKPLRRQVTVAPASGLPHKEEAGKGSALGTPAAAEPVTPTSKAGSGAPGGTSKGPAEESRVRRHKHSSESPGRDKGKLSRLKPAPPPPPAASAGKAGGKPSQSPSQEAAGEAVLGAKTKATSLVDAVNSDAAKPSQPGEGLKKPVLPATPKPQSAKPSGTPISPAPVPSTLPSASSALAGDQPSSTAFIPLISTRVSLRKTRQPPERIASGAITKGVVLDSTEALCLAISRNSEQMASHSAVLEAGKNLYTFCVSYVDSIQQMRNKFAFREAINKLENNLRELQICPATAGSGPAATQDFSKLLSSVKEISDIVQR
Chain of Mitogen-activated protein kinase 8 (Homo sapiens) (P45983 whole entry): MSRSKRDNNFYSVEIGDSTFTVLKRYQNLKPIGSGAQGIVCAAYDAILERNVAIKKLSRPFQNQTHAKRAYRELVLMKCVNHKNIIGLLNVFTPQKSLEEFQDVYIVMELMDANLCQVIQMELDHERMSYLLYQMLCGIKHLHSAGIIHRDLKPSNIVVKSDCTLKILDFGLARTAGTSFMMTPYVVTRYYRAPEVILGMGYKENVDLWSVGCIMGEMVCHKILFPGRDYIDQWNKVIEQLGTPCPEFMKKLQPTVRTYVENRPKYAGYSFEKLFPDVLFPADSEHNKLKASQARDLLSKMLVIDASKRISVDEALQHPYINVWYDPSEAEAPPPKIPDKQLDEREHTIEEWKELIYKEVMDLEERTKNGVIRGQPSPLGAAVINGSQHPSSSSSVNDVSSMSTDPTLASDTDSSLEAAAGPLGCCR
Chain of Cyclin-dependent kinase 11B (Homo sapiens) (P21127 whole entry): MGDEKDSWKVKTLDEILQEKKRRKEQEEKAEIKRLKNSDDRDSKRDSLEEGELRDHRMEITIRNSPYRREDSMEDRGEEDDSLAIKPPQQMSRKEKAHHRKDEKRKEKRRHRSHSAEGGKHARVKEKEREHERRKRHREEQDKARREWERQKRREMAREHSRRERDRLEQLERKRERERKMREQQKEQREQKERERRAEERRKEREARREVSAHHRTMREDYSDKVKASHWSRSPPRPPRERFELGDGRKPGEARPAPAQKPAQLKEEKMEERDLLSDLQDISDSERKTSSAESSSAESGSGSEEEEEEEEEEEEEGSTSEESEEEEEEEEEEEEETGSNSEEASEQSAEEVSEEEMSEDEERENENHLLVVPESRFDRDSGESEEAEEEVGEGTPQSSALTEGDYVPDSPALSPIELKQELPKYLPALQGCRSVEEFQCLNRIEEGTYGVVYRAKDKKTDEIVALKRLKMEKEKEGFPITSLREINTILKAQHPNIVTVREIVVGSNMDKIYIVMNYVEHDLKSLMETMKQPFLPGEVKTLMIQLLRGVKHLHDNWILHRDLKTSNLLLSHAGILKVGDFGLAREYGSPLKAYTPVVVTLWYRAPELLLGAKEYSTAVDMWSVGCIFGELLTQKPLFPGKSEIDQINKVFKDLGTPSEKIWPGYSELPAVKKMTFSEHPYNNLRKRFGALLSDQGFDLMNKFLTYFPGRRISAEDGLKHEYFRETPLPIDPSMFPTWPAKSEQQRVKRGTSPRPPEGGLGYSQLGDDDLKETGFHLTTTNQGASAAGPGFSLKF
Chain of Mitogen-activated protein kinase 11 (Homo sapiens) (Q15759 whole entry): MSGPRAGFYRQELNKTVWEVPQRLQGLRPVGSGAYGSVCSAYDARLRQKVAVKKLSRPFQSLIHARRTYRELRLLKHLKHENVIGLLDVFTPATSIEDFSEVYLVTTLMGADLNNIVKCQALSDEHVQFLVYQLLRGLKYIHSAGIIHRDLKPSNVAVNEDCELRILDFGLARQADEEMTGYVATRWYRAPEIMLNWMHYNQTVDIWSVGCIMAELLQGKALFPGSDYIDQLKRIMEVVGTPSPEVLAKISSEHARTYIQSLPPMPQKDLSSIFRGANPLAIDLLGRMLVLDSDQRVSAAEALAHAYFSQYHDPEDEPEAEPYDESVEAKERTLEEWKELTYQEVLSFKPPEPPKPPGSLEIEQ
Chain of Tyrosine-protein kinase Blk (Homo sapiens) (P51451 2-505 limits assumed): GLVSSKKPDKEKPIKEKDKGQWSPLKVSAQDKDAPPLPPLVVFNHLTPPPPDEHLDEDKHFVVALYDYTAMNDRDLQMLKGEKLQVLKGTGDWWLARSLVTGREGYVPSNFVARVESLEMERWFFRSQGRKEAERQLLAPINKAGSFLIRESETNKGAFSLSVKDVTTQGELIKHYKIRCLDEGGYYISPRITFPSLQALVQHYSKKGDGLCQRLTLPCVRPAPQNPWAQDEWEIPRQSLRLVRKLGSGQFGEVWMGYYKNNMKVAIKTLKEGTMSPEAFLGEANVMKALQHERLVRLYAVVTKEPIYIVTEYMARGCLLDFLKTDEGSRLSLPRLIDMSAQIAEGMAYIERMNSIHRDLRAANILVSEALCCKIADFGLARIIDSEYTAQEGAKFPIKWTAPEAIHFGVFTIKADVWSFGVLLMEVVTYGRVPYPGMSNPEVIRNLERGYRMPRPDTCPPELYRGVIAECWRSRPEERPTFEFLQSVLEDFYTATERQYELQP

As a reminder, the inhibition is how much of the control response was suppressed. Read a low inhibition as a response near the control. For the molecule `FC(F)(F)c1ccc(Cl)cc1CN1CCNc2ncc(-c3ccnc(N4CCNCC4)c3)cc21`, the inhibition in [1], in assay [2], in [3], in [4], in assay [5] and in [6] was less than 50% throughout. Also, the inhibition in assay [7], in assay [8] and in assay [9] was less than 50% in each case.
As for `CN1CCN(c2ccc(-c3cnc4c(c3)N(Cc3cc(Cl)ccc3Cl)CCN4)cn2)CC1`, the inhibition in assay [1], in assay [2], in assay [3], in assay [4], in [5] and in assay [6] was less than 50% in each case. For the same molecule, the inhibition in assay [7], in [8] and in assay [9] was less than 50% each time.
Consider `COC1CCN(C(=O)c2ccc(-c3cnc4c(c3)N(Cc3cc(Cl)ccc3C(F)(F)F)CCN4)cc2)CC1`, for which the inhibition in assay [1], in assay [3], in assay [4], in assay [6] and in assay [8] was less than 50% each time.
As for `O=C(c1ccc(-c2cnc3c(c2)N(Cc2cc(Cl)ccc2C(F)(F)F)CCN3)cc1)N1CCCCC1`, the inhibition in [1], in [3], in [4], in assay [6] and in assay [8] was less than 50% in each case.
As for `O=C(O)c1ccc(-c2cnc3c(c2)N(Cc2cc(Cl)ccc2C(F)(F)F)CCN3)cc1`, the inhibition in [1], in assay [2], in assay [3], in [4], in assay [6] and in assay [8] was less than 50% in each case.
On to `CN1CCN(c2ccc(-c3cnc4c(c3)N(Cc3cc(F)ccc3F)CCN4)cn2)CC1`, for which the inhibition in [1], in [2], in assay [3], in assay [4], in assay [5] and in assay [6] was less than 50% throughout. Besides, the inhibition in [7], in assay [8] and in [9] was less than 50% throughout.
As for `O=C(c1ccc(-c2cnc3c(c2)N(Cc2cc(Cl)ccc2C(F)(F)F)CCN3)cc1)N1CCC(N2CCCC2)CC1`, the inhibition in assay [1], in assay [3], in assay [4], in assay [6] and in assay [8] was less than 50% each time.
Take `CN1CCN(c2ccc(-c3cnc4c(c3)N(Cc3c(F)ccc(F)c3Cl)CCN4)cn2)CC1`: the inhibition in [1] was less than 50%; in assay [2] it was 77%; in assay [3], less than 50%; in assay [4], less than 50%; in assay [5], less than 50%; in assay [6] it was less than 50%. For the same molecule, the inhibition in assay [7], in assay [8] and in assay [9] was less than 50% in each case.
For the molecule `CC(=O)N1CCN(c2cc(-c3cnc4c(c3)N(Cc3cc(Cl)ccc3C(F)(F)F)CCN4)ccn2)CC1`, the inhibition in [1], in [2], in [3], in assay [4], in assay [5] and in assay [6] was less than 50% throughout. Besides, the inhibition in assay [7], in assay [8] and in [9] was less than 50% in each case.
As for `CN1CCN(c2ccc(-c3cnc4c(c3)N(Cc3cc(Cl)ccc3C(F)(F)F)CCN4)cn2)CC1`, the inhibition in assay [1], in assay [2], in [3], in assay [4], in [5] and in [6] was less than 50% in each case. For the same molecule, the inhibition in assay [7], in assay [8] and in [9] was less than 50% in each case.
